Measured values from publication PMC10762718 (RSC Advances, 2024).

Assays:
Format in all cases: cell-based
MDA-MB-453 cells = experiment: MTT cell viability assay, MDA-MB-453
Summary of the method: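 MDA-MB-453 (HER2-positive) cells were exposed to test compound at 1, 10 and 25 μM for 72 h. After medium removal, MTT was added for 3 h at 37 °C in CO2. Formazan was dissolved in DMSO and absorbance read at 595 nm. Percent viable cells are relative to untreated control cells.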

[1] = system: MCF-7 breast cancer cells; experiment: MTT cell viability assay, MCF-7; conditions: Homo sapiens
Summary of the method: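 After medium removal, MTT was added for 3 h at 37 °C in CO2, formazan dissolved in DMSO and absorbance read at 595 nm. Viability is relative to untreated cells, triplicates, n = 3, ±SD. IC50 comes from plotting percent viability against concentration.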

[2] = system: MDA-MB-231 (human breast cancer) cells; experiment: MTT cell viability assay, MDA-MB-231
Summary of the method: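 MDA-MB-231 cells were grown as a monolayer in DMEM with 10% heat-inactivated FBS and 1% penicillin-streptomycin at 37 °C in humidified CO2, subcultured every third day with trypsin-EDTA, and used before passage 8. Cells were exposed 72 h to 10, 25 and 50 μM. Medium was removed, MTT added for 3 h at 37 °C, formazan dissolved in DMSO and read at 595 nm. Viability is relative to untreated control, triplicates, ±SD. IC50 comes from the viability-versus-concentration plot.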

[3] = system: normal mammary epithelial MCF-10A cells; experiment: MTT cell viability assay, normal MCF-10A cells; conditions: tested at 25, 50 and 100 μM
Summary of the method: (§1)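 Normal mammary epithelial MCF-10A cells were exposed to test compound at 25, 50 and 100 μM for 72 h. Cells were then given MTT after medium removal, 3 h at 37 °C in CO2. Formazan was dissolved in DMSO and absorbance read at 595 nm. Viability is expressed as percent of untreated control cells.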

[4] = MTT cell viability assay, normal MCF-10A cells; conditions: human, MCF-10A normal mammary epithelial cells
Summary of the method: as §1

[5] = Homo sapiens, MDA-MB-453, read-out: Cell viability (%) ±SD
[6] = MCF7, read-out: Cell viability (%) ±SD
[7] = MDA-MB-231, 72 h, read-out: Cell viability (%) ±SD

CC(=O)OC[C@@H]1O[C@H](n2cc(Cn3ccc4nc(-c5ccc(Br)cc5)cc(=O)n43)nn2)[C@@H](OC(C)=O)[C@H](OC(C)=O)[C@@H]1OC(C)=O (stereo in doubt) [Compound 33, (2S,3R,4R,5S,6S)-2-(Acetoxymethyl)-6-(4-((5-(4-bromophenyl)-7-oxopyrazolo[1,5-a]pyrimidin-1(7H)-yl)methyl)-1H-1,2,3-triazol-1-yl)tetrahydro-2H-pyran-3,4,5-triyl triacetate]
viability at 1 µM (MDA-MB-453 cells; [5]): 88.8 ± 5.2% | viability at 10 µM (MDA-MB-453 cells; [5]): 78.3 ± 4.7% | viability at 25 µM (MDA-MB-453 cells; [5]): 67.6 ± 5.3% | IC50 against MDA-MB-453 cells (MDA-MB-453 cells; tested at 1, 10 and 25 μM): did not reach up to IC50 value | inhibition at 25 µM ([1]; MCF7): ~50% | IC50 ([1]; MCF7, 72 h, read-out: IC50 against MCF-7 breast cancer cells line): 7.32 µM | viability at 1 µM [1, 6]: 67 ± 4.7% | viability at 10 µM [1, 6]: 35 ± 2.5% | viability at 25 µM [1, 6]: 25 ± 2.9% | inhibition at 25 µM ([2]; MDA-MB-231): ~50% | viability at 10 µM [2, 7]: 66.7 ± 8.23% | viability at 25 µM [2, 7]: 63.3 ± 6.32% | viability at 50 µM [2, 7]: 47 ± 4.91% | growth inhibitory activity against normal breast epithelial cell (MCF-10A) [3]: none of these compounds did have any growth inhibitory activity | viability at 72 h, 25 µM [4]: 99.6 ± 2.2% | viability at 72 h, 50 µM [4]: 87.6 ± 1.7% | viability at 72 h, 100 µM [4]: 81.4 ± 2.6%
